In brackets after ≈: the same amount, converted by molar mass.
Assays:
Assay type in all cases: functional
Aspergillus fumigatus = assay: Antifungal activity against Aspergillus fumigatus
How it was run: (§1)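 NCCLS broth serial dilution in RPMI 1640 buffered with 0.165 M MOPS. Compounds were dissolved in DMSO and serially diluted in medium. Strains came from ATCC or clinical isolates. The growth MIC for filamentous fungi was read at 7 d, taken as the lowest concentration giving ≥80% turbidity inhibition versus the growth control.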

Cryptococcus neoformans = assay: Antifungal activity against Cryptococcus neoformans after 72 hrs
How it was run: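 Cryptococcus neoformans was tested by NCCLS serial dilution in MOPS-buffered (0.165 M) RPMI 1640 at 35 °C. Compounds were dissolved in DMSO and diluted in medium. The MIC was read at 72 h as the lowest concentration giving turbidity inhibition of ≥80% relative to the growth control.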

Candida albicans = assay: Antifungal activity against Candida albicans after 24 hrs
How it was run: (§2)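 Candida yeasts were tested by NCCLS microdilution in RPMI 1640 buffered with 0.165 M MOPS and incubated at 35 °C. Compounds were dissolved in DMSO and serially diluted in medium. Isolates came from ATCC or the clinic. The MIC was read at 24 h as the lowest concentration achieving ≥80% growth inhibition versus the control.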

Trichophyton rubrum = assay: Antifungal activity against Trichophyton rubrum
How it was run: (§3)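 Dermatophytes were tested by NCCLS serial dilution in RPMI 1640 with 0.165 M MOPS and incubated at 28 °C. Compounds were dissolved in DMSO and diluted in medium. Strains came from ATCC or clinical isolates. The MIC was read at 7 d as the lowest concentration reducing turbidity by ≥80% relative to the drug-free control.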

Microsporum = assay: Antifungal activity against Microsporum gypseum; how it was run: as §3
Candida parapsilosis = assay: Antifungal activity against Candida parapsilosis after 24 hrs; conditions: Lodderomyces parapsilosis; how it was run: as §2
Fonsecaea compacta = assay: Antifungal activity against Fonsecaea compacta; how it was run: as §1

Structure (SMILES) | MIC (Aspergillus fumigatus) [µM] | MIC (Cryptococcus neoformans) [µM] | MIC (Candida albicans) [µM] | MIC (Trichophyton rubrum) [µM] | MIC (Microsporum) [µM] | MIC (Candida parapsilosis) [µM] | MIC (Fonsecaea compacta) [µM]
CCCCCCCCCCCCNC1CCc2cccc(OC)c2C1 (centres undefined) | 32 (≈ 11.1 µg/mL) | 16 (≈ 5.53 µg/mL) | 4 (≈ 1.38 µg/mL) | 4 (≈ 1.38 µg/mL) | 64 (≈ 22.1 µg/mL) | 16 (≈ 5.53 µg/mL) | 8 (≈ 2.76 µg/mL)
CCCCCCCCCCCCNC1CCc2cc(O)ccc2C1 (centres undefined) | > 64 | 2 (≈ 0.663 µg/mL) | 1 (≈ 0.332 µg/mL) | 2 (≈ 0.663 µg/mL) | 8 (≈ 2.65 µg/mL) | 8 (≈ 2.65 µg/mL) | 4 (≈ 1.33 µg/mL)
CCCCNC1CCc2c(O)cccc2C1 (centres undefined) | > 64 | > 64 | > 64 | 64 (≈ 14 µg/mL) | > 64 | > 64 | 64 (≈ 14 µg/mL)
CCCCNC1CCc2cc(O)ccc2C1 (centres undefined) | > 64 | > 64 | > 64 | 64 (≈ 14 µg/mL) | > 64 | > 64 | > 64
CCCCCCCCCCCCNC1CCc2cccc(O)c2C1 (centres undefined) | 32 (≈ 10.6 µg/mL) | 32 (≈ 10.6 µg/mL) | 16 (≈ 5.3 µg/mL) | 4 (≈ 1.33 µg/mL) | > 64 | 32 (≈ 10.6 µg/mL) | 8 (≈ 2.65 µg/mL)
COc1cccc2c1CC(Nc1ccc(Cl)cc1)CC2 (centres undefined) | > 64 | > 64 | > 64 | > 64 | 32 (≈ 9.21 µg/mL) | > 64 | > 64
CCCCCCCCCCNC1CCc2cccc(OC)c2C1 (centres undefined) | 16 (≈ 5.08 µg/mL) | 1 (≈ 0.318 µg/mL) | 0.25 (≈ 0.0794 µg/mL) | 1 (≈ 0.318 µg/mL) | 2 (≈ 0.635 µg/mL) | 2 (≈ 0.635 µg/mL) | 1 (≈ 0.318 µg/mL)
CCCCCCCCCCCCNC1CCc2ccc(O)cc2C1 (centres undefined) | > 64 | 32 (≈ 10.6 µg/mL) | 16 (≈ 5.3 µg/mL) | 1 (≈ 0.332 µg/mL) | 4 (≈ 1.33 µg/mL) | > 64 | 32 (≈ 10.6 µg/mL)
CCCCCCCCNC1CCc2c(cccc2OC)C1 (centres undefined) | 16 (≈ 4.63 µg/mL) | 16 (≈ 4.63 µg/mL) | 8 (≈ 2.32 µg/mL) | 8 (≈ 2.32 µg/mL) | > 64 | 16 (≈ 4.63 µg/mL) | 4 (≈ 1.16 µg/mL)
CCCCCCCCNC1CCc2ccc(OC)cc2C1 (centres undefined) | 64 (≈ 18.5 µg/mL) | 16 (≈ 4.63 µg/mL) | 1 (≈ 0.289 µg/mL) | 4 (≈ 1.16 µg/mL) | 8 (≈ 2.32 µg/mL) | 32 (≈ 9.26 µg/mL) | 4 (≈ 1.16 µg/mL)
CCCCNC1CCc2cccc(OC)c2C1 (centres undefined) | 64 (≈ 14.9 µg/mL) | > 64 | > 64 | 16 (≈ 3.73 µg/mL) | 32 (≈ 7.47 µg/mL) | > 64 | 0.25 (≈ 0.0583 µg/mL)
Oc1ccc2c(c1)CCC(Nc1ccc(Cl)cc1)C2 (centres undefined) | 64 (≈ 17.5 µg/mL) | 16 (≈ 4.38 µg/mL) | > 64 | 0.25 (≈ 0.0684 µg/mL) | 4 (≈ 1.1 µg/mL) | 32 (≈ 8.76 µg/mL) | 32 (≈ 8.76 µg/mL)
COc1cccc2c1CCC(N)C2 (centres undefined) | > 64 | > 64 | > 64 | 8 (≈ 1.42 µg/mL) | > 64 | > 64 | 64 (≈ 11.3 µg/mL)
COc1cccc2c1CC(N)CC2 (centres undefined) | > 64 | > 64 | > 64 | 64 (≈ 11.3 µg/mL) | > 64 | > 64 | > 64
CCCCCCCCCCCCNC1CCc2cc(OC)ccc2C1 (centres undefined) | > 64 | 4 (≈ 1.38 µg/mL) | 4 (≈ 1.38 µg/mL) | 4 (≈ 1.38 µg/mL) | > 64 | 32 (≈ 11.1 µg/mL) | 64 (≈ 22.1 µg/mL)
CCCCCCCCCCCCNC1CCc2c(O)cccc2C1 (centres undefined) | > 64 | > 64 | 4 (≈ 1.33 µg/mL) | 32 (≈ 10.6 µg/mL) | 2 (≈ 0.663 µg/mL) | > 64 | > 64
CCCCNC1CCc2cc(OC)ccc2C1 (centres undefined) | > 64 | 64 (≈ 14.9 µg/mL) | 64 (≈ 14.9 µg/mL) | 64 (≈ 14.9 µg/mL) | > 64 | > 64 | > 64
CCCCNC1CCc2ccc(O)cc2C1 (centres undefined) | > 64 | > 64 | > 64 | > 64 | 64 (≈ 14 µg/mL) | > 64 | 64 (≈ 14 µg/mL)
CCCCCCCCNC1CCc2ccc(O)cc2C1 (centres undefined) | > 64 | 16 (≈ 4.41 µg/mL) | 4 (≈ 1.1 µg/mL) | 8 (≈ 2.2 µg/mL) | 4 (≈ 1.1 µg/mL) | 32 (≈ 8.81 µg/mL) | 8 (≈ 2.2 µg/mL)
CCCCCCCCCNC1CCc2ccc(O)cc2C1 (centres undefined) | 64 (≈ 18.5 µg/mL) | 8 (≈ 2.32 µg/mL) | 1 (≈ 0.289 µg/mL) | 4 (≈ 1.16 µg/mL) | 8 (≈ 2.32 µg/mL) | 16 (≈ 4.63 µg/mL) | 8 (≈ 2.32 µg/mL)
Oc1cccc2c1CCC(Nc1ccc(Cl)cc1)C2 (centres undefined) | 64 (≈ 17.5 µg/mL) | 8 (≈ 2.19 µg/mL) | 2 (≈ 0.548 µg/mL) | 2 (≈ 0.548 µg/mL) | 0.5 (≈ 0.137 µg/mL) | 8 (≈ 2.19 µg/mL) | 16 (≈ 4.38 µg/mL)
COc1ccc2c(c1)CC(N)CC2 (centres undefined) | > 64 | > 64 | > 64 | 64 (≈ 11.3 µg/mL) | > 64 | > 64 | > 64

Source: ChEMBL document CHEMBL1137547, “Synthesis and antifungal activities of novel 2-aminotetralin derivatives” (2007)
